Source: PubChem BioAssay
The list is not random: actives were taken first. Their share in the collection is about 3.1%.
OX1R antag-1 – human HCRTR1 antagonism; CHO/OX1R cells, Fluo-8 calcium fluorescence, orexin A; inhibition, % at 5 µM; 0.43% of 330,000 active; AID 434989;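 active = inhibition above its plate's threshold, mean inhibition of all tested compounds on the plate plus 3 SD, cut at about 37% in these data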;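 note: 0% = orexin A challenge wells and 100% = SB-334867-A antagonist wells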
CHO parental Ca – counter-screen for OX1R antagonists: effect in parental CHO cells; parental CHO-K1, ATP-induced calcium, Fluo-8 fluorescence; inhibition, % at 5.6 µM; 0.63% of 330,000 active;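 active = inhibition above that plate's mean sample inhibition plus 3 SD, cut at about 26% in these data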;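 note: 0% = ATP-challenged DMSO wells and 100% = DMSO wells without ATP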
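test system = CHO parental line | reagent = ATP stimulus | measured by = intracellular calcium via Fluo-8 no-wash fluorescent dye | control set = ATP and no-ATP DMSO wells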
OX1R antag-2 – antagonists of human orexin 1 receptor (OX1R). OX1R-expressing cells, FRET antagonist read-out. 1.8% of 330,000 active. O43613. AID 485270. inhibition, % at 6.6 µM; in the data active = inhibition mostly above about 38%, no sharp cut-off; inactive = mostly below about 40%;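 note: 0% = agonist challenge alone and 100% = reference antagonist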
GalR3 antag – antagonists of human GalR3. inhibition, % at 3 µM. HEK293 GalR3-CNG cAMP membrane potential fluorescence; galR3 body fused to GalR1 C-terminus. 0.44% of 360,000 active. O60755;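 active = inhibition above the screen-wide average plus 3 SD, cut at about 13% in these data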;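 note: forskolin and galanin both at EC90 stimulate the cells; cAMP rise reported by CNG channel membrane potential dye signal; 0% = forskolin plus galanin with DMSO and 100% = forskolin alone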
Target sequence (O60755 1-299 limits assumed): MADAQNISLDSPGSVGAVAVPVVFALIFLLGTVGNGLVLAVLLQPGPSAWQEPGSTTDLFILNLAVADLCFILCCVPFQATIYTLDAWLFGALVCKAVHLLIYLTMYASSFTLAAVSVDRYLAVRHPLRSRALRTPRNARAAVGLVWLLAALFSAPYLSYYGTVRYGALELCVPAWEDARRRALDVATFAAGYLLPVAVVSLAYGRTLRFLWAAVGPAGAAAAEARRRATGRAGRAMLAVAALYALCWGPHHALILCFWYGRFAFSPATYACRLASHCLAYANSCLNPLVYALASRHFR
GPR7 antag – blocks human GPR7 receptor signaling; P48145; GPR7-expressing cells, fluorescence antagonist assay; inhibition, % at 4.4 µM; 1.1% of 290,000 active; in the data active = inhibition above about 16%, passing the limit was not always enough;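 note: cells stimulated with the agonist NPW; 0% = agonist with vehicle and 100% = vehicle without agonist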
Target sequence (P48145 whole entry, looked up): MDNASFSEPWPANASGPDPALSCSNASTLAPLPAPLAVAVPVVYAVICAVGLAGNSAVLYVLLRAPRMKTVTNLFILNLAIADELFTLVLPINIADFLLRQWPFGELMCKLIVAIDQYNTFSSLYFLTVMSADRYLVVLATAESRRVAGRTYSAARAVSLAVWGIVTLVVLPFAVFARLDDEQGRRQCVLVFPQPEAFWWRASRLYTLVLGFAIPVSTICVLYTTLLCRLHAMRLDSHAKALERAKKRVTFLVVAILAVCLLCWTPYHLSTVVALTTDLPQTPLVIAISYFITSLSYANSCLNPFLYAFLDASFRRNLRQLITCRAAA
OX1R Ca confirm – confirmation of human orexin 1 receptor antagonists. shares compounds with OX1R antag-1. CHO/OX1R cells, orexin A calcium Fluo-8 fluorescence. inhibition, % at 5 µM. 38% of 1,100 active. AID 492963; in the data active = inhibition above about 29%;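 note: 0% = agonist challenge alone and 100% = reference antagonist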
CHO Ca triplic – counter-screen for OX1R antagonists: effect in parental CHO cells. shares compounds with OX1R antag-1. parental CHO-K1, ATP-induced calcium, Fluo-8 fluorescence. inhibition, % at 5.6 µM. 9.3% of 1,100 active. AID 492965;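 active = inhibition above a per-plate limit, the mean inhibition of that plate's test compounds plus 3 SD, cut at about 25% in these data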;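 note: 0% = ATP challenge with DMSO and 100% = DMSO without ATP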
OX1R HTRF confirm – OX1R (human) antagonism, HTRF confirmed; shares compounds with OX1R antag-2; OX1R-expressing cells, HTRF antagonist assay; inhibition, % at 6.6 µM; 49% of 1,800 active; in the data active = inhibition above about 55%;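 note: CHO cells expressing OX1R stimulated with orexin A at about EC80; 0% = agonist challenge alone and 100% = reference antagonist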
CHO-K1 HTRF – counter-screen: parental CHO-K1 HTRF response | shares compounds with OX1R antag-2 | parental CHO-K1 cells, HTRF counterscreen | inhibition, % at 6.6 µM | 48% of 1,800 active | AID 493232; in the data active = inhibition above about 17%;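 note: 0% = agonist challenge with vehicle and 100% = vehicle alone without agonist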
GalR3 antag conf – confirmation of human galanin receptor 3 antagonists. shares compounds with GalR3 antag. HEK293 GalR3 CNG cAMP biosensor, membrane potential fluorescence; galR3 fused to GalR1 carboxy tail; challenged with forskolin and galanin at EC90. inhibition, % at 3 µM. 59% of 1,600 active;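 active = inhibition above the primary screen's cutoff, the mean inhibition of all screened compounds plus 3 SD, cut at about 13% in these data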;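 note: 0% = forskolin plus galanin and 100% = forskolin alone with DMSO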
CNG parental – counter-screen for GalR3 antagonists: nonspecific agonists in parental HEK-CNG cells; HEK293-CNG parental cells, cAMP membrane potential fluorescence; normalised: DMSO wells 0%, forskolin wells 100%; activation, % at 3 µM; 10% of 1,600 active; shares compounds with GalR3 antag; in the data active = activation above about 1.3%
Active calls of the source: *; · = no result shown.

SMILES	OX1R antag-1	CHO parental Ca	OX1R antag-2	GalR3 antag	GPR7 antag	OX1R Ca confirm	CHO Ca triplic	OX1R HTRF confirm	CHO-K1 HTRF	others
Cc1cc(CNC(=O)COc2cc(F)ccc2[N+](=O)[O-])c2ccccc2n1	35	-1	105*	-4	-13	11	4	34	9
Cc1cc(C)c(NC(=O)COC(=O)c2c(C)noc2C)c(Cl)c1	-17	-20	3	-3	·	·	·	·	·
O=C(Nc1ccc(F)c(F)c1)C1CCCN1S(=O)(=O)c1ccc(F)cc1 (centres undefined)	37*	9	74*	1	2	42*	-15	70*	0
COc1ccc(CNC(=O)Cc2nn(C)c(=O)c3ccccc23)cc1	30	15	35	34*	1	17	33*	·	·	GalR3 antag conf=29*;CNG parental=0
CCOC(=O)c1[nH]c2ccccc2c1NC(=O)c1ccc(Br)o1	101*	-13	99*	-9	1	34*	-3	90*	9
CC(C)(C)N1C(=O)c2ccc(C(=O)Nc3nccs3)cc2C1=O	-34	-28	14	-1	-11	·	·	·	·
O=S(=O)(NCc1ccccc1)NCc1ccc(Cl)cc1Cl	-37	-14	6	-4	11	·	·	·	·
Cc1cc(C)nc(NC(=O)/C=C/c2ccc(Cl)cc2Cl)c1	43	-22	92*	-2	-7	-5	-5	63*	3
C=C(C)CC(c1ccccc1)N(C(C)=O)c1ccco1 (centres undefined)	-35	-9	9	1	-13	·	·	·	·
COc1cccc(C(=O)/C=C/Nc2ccc(S(=O)(=O)Nc3cccc(C(C)=O)c3)cc2)c1	32	16	50	-9	15	25	14	·	·
COc1cc2ccccc2cc1C(=O)N(CCN(C)C)c1nc2c(F)cc(F)cc2s1	-26	-15	15	2	-4	·	·	·	·
CCOC(=O)c1nnn(-c2nc(OC)nc(N3CCCCC3)n2)c1-c1ccccc1	·	·	·	·	5	·	·	·	·
COc1ccc2cc(C(=O)/C=C/c3cc(OC)c(O)c(OC)c3)ccc2c1	35	-15	62*	1	-5	49*	-1	75*	-9
N#Cc1ccccc1NC(=O)C(=O)NCC1CCCN1S(=O)(=O)c1cccs1 (centres undefined)	17	-7	29	-2	·	21	-9	·	·
CC(=O)Oc1ccc2c(c1)OC(c1ccccc1)CC21CC(C)(C)NC(=S)N1 (centres undefined)	-17	-12	5	·	11	·	·	·	·	GalR3 antag conf=2;CNG parental=0
CNc1nc(Nc2ccc(C)c(Cl)c2)c2cnn(C)c2n1	33	-16	84*	-7	-2	9	-7	84*	12
O=C(Nc1nc2c(s1)CCc1ccccc1-2)c1cccs1	-48	-20	34	-2	-10	·	·	·	·
N#CCCn1cc(/C=N/NC(N)=S)c(-c2ccc(-c3ccccc3)cc2)n1	26	-3	2	-4	-3	10	4	·	·
COc1ccccc1C(=O)Nc1nc(-c2ccc(S(=O)(=O)N3CCOCC3)cc2)cs1	33	24	89*	94*	-2	56*	29*	58*	15
Nc1cccc(C#Cc2ccc3c(=O)c4ccccc4oc3c2)c1	52*	-33	72*	3	·	12	99*	49	8
Cc1ccc(NC(=O)c2cccc3cccnc23)cc1	-21	-29	25	-8	6	·	·	·	·
Cc1cc(SCC(=O)NCCCN2CCCC2=O)nc2ccccc12	-9	-13	10	-8	·	·	·	·	·
O=C(NCCN1CCC(n2c(=O)[nH]c3cc(Cl)ccc32)CC1)c1ccc(F)cc1	·	·	·	-9	·	·	·	·	·
COc1ccc(CCNc2c(C)c(C)nc3ncnn23)cc1	45*	16	11	90*	18	25	77*	·	·	GalR3 antag conf=90*;CNG parental=0
Cc1nn(C)c(C)c1N=Cc1c(O)ccc2ccccc12	43*	-14	83*	-5	-15	1	-3	77*	11
SMILES	OX1R antag-1	CHO parental Ca	OX1R antag-2	GalR3 antag	GPR7 antag	OX1R Ca confirm	CHO Ca triplic	OX1R HTRF confirm	CHO-K1 HTRF	others
CC(OC(=O)c1cc(=O)[nH]c2ccccc12)C(=O)N1C(C)CCCC1C (centres undefined)	-33	-18	6	-7	·	·	·	·	·
COc1cccc(/C=C2/Oc3ccccc3N(CC(=O)NCC3CCCO3)C2=O)c1 (centres undefined)	75*	-13	109*	·	-14	94*	-12	94*	13
CCN(CC)S(=O)(=O)c1ccc(C(=O)NCC(=O)NCc2ccc3c(c2)OCO3)cc1	·	·	·	-5	·	·	·	·	·
Cc1ccc(S(=O)(=O)/N=C/c2ccc(N(C)C)cc2)cc1	-1	6	7	-1	-6	·	·	·	·
COc1ccc(N(CCC(=O)O)S(=O)(=O)c2ccc(C)cc2C)cc1	-11	2	8	-2	-11	·	·	·	·
CCc1sc(C(=O)Nc2nc(-c3ccccn3)cs2)cc1C	38	-11	52*	·	·	19	-7	32	10
CCn1c2ccccc2c2cc(NC(=O)CSc3nnc(-c4cccc(OC)c4)n3N)ccc21	47*	-18	93*	-5	-11	47*	-15	91*	12
O=C(Nc1ccc(Cl)c(Cl)c1)c1cccc(S(=O)(=O)NCc2cccnc2)c1	36	-3	67*	5	30*	38*	55*	77*	5
CCCCCCCn1c2c(c(=N)c3ccccc31)CCC2	30	22	4	42*	53*	14	38*	·	·	GalR3 antag conf=58*;CNG parental=7.3*
CCCOC(=O)C[N+](C)(C)CCOC1CC2CCC1(C)C2(C)C (centres undefined)	-11	-9	19	0	7	·	·	·	·
CNc1oc(-c2ccccc2Cl)nc1C#N	-3	-4	20	2	9	·	·	·	·
COc1ccc(COC(=O)c2cccc(S(=O)(=O)N3CCN(C(C)=O)CC3)c2)cc1	29	14	28	-5	·	11	1	·	·
CNc1oc(-c2cccc3ccccc23)nc1C#N	92*	-15	90*	-5	-4	68*	-2	94*	5
Cc1ccc(S(=O)(=O)Nc2ccc3c(c2)ncn3C(C)(C)C)cc1	-18	-13	-1	-7	-5	·	·	·	·
